Published values collected from several papers.
Compare with care: the assays were run in different laboratories.
Read-out: cell growth or viability

SMILES | cell line | assay | setting | measurement | value
Cc1n[nH]c2ccc3nc(-c4ccc(C(=O)NCCN(C)C)cc4F)c4c(c3c12)CCCCC4 | MV4-11 | resazurin | 72 h | GI50 | 88 nM
O=C(/C=C/c1cccc(C(=O)NO)c1)NO | HBL1 | ATP luminescence | 0.5 µM, 5 days | viability | 89.6%
CNCCC(=O)Nc1ccccc1/N=c1\cc(-c2ccc3nc(N)oc3c2)oc2ccccc12 | MDA-MB-468 | CCK-8 | 1 µM | inhibition | 40.6%
O=C(CCCCCCSc1ccc2ccccc2c1)NO | HBL1 | ATP luminescence | 0.1 µM, 5 days | viability | 112%
CN(C)CC1(NC(=O)c2ccc(-c3nc4ccc5[nH]ncc5c4c4c3CCCC4)cc2)CC1 | MV4-11 | resazurin | 72 h | GI50 | 536 nM
CCN(Cc1c(F)cccc1F)c1ccc(CO)c(Cl)c1 | RBE | ATP luminescence | 46 µM, 72 h | inhibition | 57%
O=C(Nc1nccs1)c1ccc(-c2nc3ccc4[nH]ncc4c3c3c2CCCC3)cc1 | MV4-11 | resazurin | 72 h | GI50 | 743 nM
C[C@H](Nc1ccc2c(c1)OCCn1cc(N3C(=O)OC[C@H]3C(F)F)nc1-2)C(N)=O | IM95 | ATP luminescence | 5 days | EC50 | 388 nM
COc1ccc2/c(=N/c3ccccc3NC(=O)CN)cc(-c3ccc4c(c3)OCCO4)oc2c1 | MDA-MB-468 | CCK-8 | 1 µM | inhibition | 15.2%
O=C(NC1CC1)c1ccc(-c2nc3ccc4[nH]ncc4c3c3c2CCCC3)cc1 | MV4-11 | resazurin | 72 h | GI50 | 481 nM
O=C(Nc1ccc(Cl)cc1)C1CCCN(C(=O)c2cc(C(F)(F)F)cc(C(F)(F)F)c2)C1 (racemic) | HBL1 | ATP luminescence | 1 µM, 5 days | viability | 92.8%
NC(=O)C1CCCN1C(=O)Nc1ccccc1/N=c1\cc(-c2ccc3c(c2)OCCO3)oc2cc(F)ccc12 (centres unmarked) | MDA-MB-468 | CCK-8 | 1 µM | inhibition | 3.25%
OCc1ccc(-c2nn(Cc3cncnc3)c3ccccc23)o1 | RBE | ATP luminescence | 46 µM, 72 h | inhibition | 71%
Cc1n[nH]c2ccc3nc(-c4ccc(C(=O)NCCN(C)C)cc4)c4c(c3c12)CCCCC4 | MV4-11 | resazurin | 72 h | GI50 | 98 nM
NCC(=O)Nc1ccccc1/N=c1\cc(-c2ccc3c(c2)OCO3)oc2c(N)cccc12 | MDA-MB-468 | CCK-8 | 1 µM | inhibition | -4.61%
OCc1ccc(-c2nn(Cc3ccccn3)c3ccccc23)o1 | RBE | ATP luminescence | 46 µM, 72 h | inhibition | 70%

SMILES | cell line | assay | setting | measurement | value
O=C(CCCCCCC(=O)Nc1ccccc1)NO | HBL1 | ATP luminescence | 0.5 µM, 5 days | viability | 49.7%
OCCc1ccc(-c2nn(Cc3ccccc3)c3ccccc23)o1 | RBE | ATP luminescence | 46 µM, 72 h | inhibition | 21%
Cc1n[nH]c2ccc3nc(-c4ccc(C(=O)N(C)CCN(C)C)nc4)c4c(c3c12)CCCCC4 | MV4-11 | resazurin | 72 h | GI50 | 1100 nM
O=C(Nc1cccc(Br)c1)c1cccc(S(=O)(=O)N2CCCCCC2)c1 | HBL1 | ATP luminescence | 0.5 µM, 5 days | viability | 110%
CCOC(=O)c1ccc(-c2nn(Cc3ccccc3)c3ccccc23)o1 | RBE | ATP luminescence | 46 µM, 72 h | inhibition | 35%
NCCC(=O)Nc1ccccc1/N=c1\cc(-c2ccc3oc(N)nc3c2)oc2ccccc12 | MDA-MB-468 | CCK-8 | 1 µM | inhibition | 59.8%
O=C(NO)c1ccc(CC(=O)N(CCO)c2ccccc2)cc1 | HBL1 | ATP luminescence | 0.1 µM, 5 days | viability | 103%
CCN(Cc1ccccc1)c1ccc(CO)c(Cl)c1 | RBE | ATP luminescence | 46 µM, 72 h | inhibition | 57%
Nc1ccccc1/N=c1\cc(-c2ccc3c(c2)OCO3)oc2ccccc12 | MDA-MB-468 | CCK-8 | 1 µM | inhibition | 5.28%
CN(C)CCNC(=O)c1ccc(-c2nc3ccc4[nH]ncc4c3c3c2CCCCC3)cc1 | MV4-11 | resazurin | 72 h | GI50 | 25 nM
CC(c1ccccc1)n1nc(-c2ccc(CO)o2)c2ccccc21 (centres unmarked) | RBE | ATP luminescence | 46 µM, 72 h | inhibition | 76%
CCc1nc(C(N)=O)c(Nc2ccc(N3CCC(N4CCN(C)CC4)CC3)c(OC)c2)nc1NC1CCOCC1 | MV4-11 | resazurin | 72 h | GI50 | 26 nM
Oc1cccc(-c2nc(N3CCOCC3)c3oc4ncccc4c3n2)c1 | MDA-MB-468 | CCK-8 | 1 µM | inhibition | 2.69%
CC(=O)OC[C@H]1O[C@@H](n2cnc(N)nc2=O)[C@H](OC(C)=O)[C@@H]1OC(C)=O | HBL1 | ATP luminescence | 0.5 µM, 5 days | viability | 111%
COCCC(=O)Nc1ccccc1/N=c1\cc(-c2ccc3c(c2)OCO3)oc2ccccc12 | MDA-MB-468 | CCK-8 | 1 µM | inhibition | 2.51%
CCN(Cc1cccc(C)c1)c1ccc(CO)c(Cl)c1 | RBE | ATP luminescence | 46 µM, 72 h | inhibition | 85%
